Experimental data reported in ChEMBL document CHEMBL1151428, “Capability of 11 antipneumococcal antibiotics to select for resistance by multistep and single-step methodologies” (2007).
Values after ≈ are worked out from the molar mass of the structure shown.

Legend:
Format in all cases: functional
Streptococcus pneumoniae [1] = assay: Antimicrobial activity against drug-resistant Streptococcus pneumoniae isolate 1635 after 49 passages with clarithromycin measured after 10 antibiotic-free subculture by multi-step resistance selection technique
Streptococcus pneumoniae [2] = assay: Antimicrobial activity against drug-resistant Streptococcus pneumoniae isolate 1635 after 14 passages by multi-step resistance selection technique
Outline: (§1)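 Daily serial passage in subinhibitory drug levels in 1 ml cation-adjusted Mueller-Hinton broth with 5% lysed horse blood; fresh broth for tigecycline. Each day, 10 μl were taken from the tube one to two dilutions below the MIC whose turbidity matched the growth control, and used to set the next MIC. […] MIC by macrodilution.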

Streptococcus pneumoniae [3] = assay: Antimicrobial activity against drug-resistant Streptococcus pneumoniae isolate 3274 by NCCLS M7-A7 method
Streptococcus pneumoniae [4] = assay: Antimicrobial activity against drug-resistant Streptococcus pneumoniae isolate 3676 after 44 passages with clarithromycin measured after 10 antibiotic-free subculture by multi-step resistance selection technique
Streptococcus pneumoniae [5] = assay: Antimicrobial activity against drug-resistant Streptococcus pneumoniae isolate 1635 after 14 passages with clindamycin measured after 10 antibiotic-free subculture by multi-step resistance selection technique
Streptococcus pneumoniae [6] = assay: Antimicrobial activity against drug-resistant Streptococcus pneumoniae isolate 1635 after 14 passages with azithromycin measured after 10 antibiotic-free subculture by multi-step resistance selection technique
Outline: (§2)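 Mutants selected by daily broth passage in subinhibitory drug in cation-adjusted Mueller-Hinton broth with 5% lysed horse blood. Stability was tested by 10 daily passages on blood agar without antibiotic, then macrodilution MIC.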

Streptococcus pneumoniae [7] = assay: Antimicrobial activity against drug-resistant Streptococcus pneumoniae isolate 2527 after 14 passages with gemifloxacin measured after 10 antibiotic-free subculture by multi-step resistance selection technique; outline: as §2
Streptococcus pneumoniae [8] = assay: Antimicrobial activity against drug-resistant Streptococcus pneumoniae isolate 3274 after 48 passages with Telithromycin measured after 10 antibiotic-free subculture by multi-step resistance selection technique; outline: as §2
Streptococcus pneumoniae [9] = assay: Antimicrobial activity against drug-resistant Streptococcus pneumoniae isolate 1077 by NCCLS M7-A7 method
Streptococcus pneumoniae [10] = assay: Antimicrobial activity against drug-resistant Streptococcus pneumoniae isolate 3009 after 19 passages with moxifloxacin measured after 10 antibiotic-free subculture by multi-step resistance selection technique; outline: as §2
Streptococcus pneumoniae [11] = assay: Antimicrobial activity against drug-resistant Streptococcus pneumoniae isolate 1076 after 35 passages with moxifloxacin measured after 10 antibiotic-free subculture by multi-step resistance selection technique; outline: as §2
Streptococcus pneumoniae [12] = assay: Antimicrobial activity against drug-resistant Streptococcus pneumoniae isolate 1635 by NCCLS M7-A7 method
Streptococcus pneumoniae [13] = assay: Antimicrobial activity against drug-resistant Streptococcus pneumoniae isolate 3413 by NCCLS M7-A7 method
Streptococcus pneumoniae [14] = assay: Antimicrobial activity against drug-resistant Streptococcus pneumoniae isolate 1077 after 49 passages with clindamycin measured after 10 antibiotic-free subculture by multi-step resistance selection technique
Streptococcus pneumoniae [15] = assay: Antimicrobial activity against drug-resistant Streptococcus pneumoniae isolate 3665 after 50 passages by multi-step resistance selection technique
Outline: (§3)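 Daily serial passage in broth at subinhibitory drug levels: 1 ml cation-adjusted Mueller-Hinton broth with 5% lysed horse blood; fresh broth for tigecycline. Each day 10 μl inoculum taken from the tube one to two dilutions below MIC matching growth-control turbidity, used to set next MIC. Continued until ≥8-fold MIC rise, minimum 14, maximum 50 passages; MIC read by macrodilution.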

Streptococcus pneumoniae [16] = assay: Antimicrobial activity against drug-resistant Streptococcus pneumoniae isolate 3676 by NCCLS M7-A7 method
Streptococcus pneumoniae [17] = assay: Antimicrobial activity against drug-resistant Streptococcus pneumoniae isolate 3243 after 20 passages with moxifloxacin measured after 10 antibiotic-free subculture by multi-step resistance selection technique; outline: as §2
Streptococcus pneumoniae [18] = assay: Antimicrobial activity against drug-resistant Streptococcus pneumoniae isolate 3009 after 21 passages with gemifloxacin measured after 10 antibiotic-free subculture by multi-step resistance selection technique; outline: as §2
Streptococcus pneumoniae [19] = assay: Antimicrobial activity against drug-resistant Streptococcus pneumoniae isolate 3009 by NCCLS M7-A7 method
Streptococcus pneumoniae [20] = assay: Antimicrobial activity against drug-resistant Streptococcus pneumoniae isolate 3243 after 29 passages with Telithromycin measured after 10 antibiotic-free subculture by multi-step resistance selection technique; outline: as §2
Streptococcus pneumoniae [21] = assay: Antimicrobial activity against drug-resistant Streptococcus pneumoniae isolate 3274 after 50 passages by multi-step resistance selection technique
Outline: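 Daily serial passage in subinhibitory drug levels in 1 ml cation-adjusted Mueller-Hinton broth with 5% lysed horse blood; fresh broth for tigecycline. Each day, 10 μl were taken from the tube one to two dilutions below the MIC whose turbidity matched the growth control, and used to set the next MIC. MIC by macrodilution.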

Streptococcus pneumoniae [22] = assay: Antimicrobial activity against drug-resistant Streptococcus pneumoniae isolate 1077 after 29 passages by multi-step resistance selection technique; outline: as §1
Streptococcus pneumoniae [23] = assay: Antimicrobial activity against drug-resistant Streptococcus pneumoniae isolate 24 after 50 passages with moxifloxacin measured after 10 antibiotic-free subculture by multi-step resistance selection technique; outline: as §2
Streptococcus pneumoniae [24] = assay: Antimicrobial activity against drug-resistant Streptococcus pneumoniae isolate 3676 after 14 passages with Telithromycin measured after 10 antibiotic-free subculture by multi-step resistance selection technique
Streptococcus pneumoniae [25] = assay: Antimicrobial activity against drug-resistant Streptococcus pneumoniae isolate 3243 after 33 passages by multi-step resistance selection technique; outline: as §1
Streptococcus pneumoniae [26] = assay: Antimicrobial activity against drug-resistant Streptococcus pneumoniae isolate 3665 after 26 passages with clarithromycin measured after 10 antibiotic-free subculture by multi-step resistance selection technique
Streptococcus pneumoniae [27] = assay: Antimicrobial activity against drug-resistant Streptococcus pneumoniae isolate 3665 by NCCLS M7-A7 method
Streptococcus pneumoniae [28] = assay: Antimicrobial activity against drug-resistant Streptococcus pneumoniae isolate 1077 after 29 passages with azithromycin measured after 10 antibiotic-free subculture by multi-step resistance selection technique; outline: as §2
Streptococcus pneumoniae [29] = assay: Antimicrobial activity against drug-resistant Streptococcus pneumoniae isolate 3665 after 38 passages with moxifloxacin measured after 10 antibiotic-free subculture by multi-step resistance selection technique
Streptococcus pneumoniae [30] = assay: Antimicrobial activity against drug-resistant Streptococcus pneumoniae isolate 2527 after 20 passages with azithromycin measured after 10 antibiotic-free subculture by multi-step resistance selection technique; outline: as §2
Streptococcus pneumoniae [31] = assay: Antimicrobial activity against drug-resistant Streptococcus pneumoniae isolate 24 by NCCLS M7-A7 method
Streptococcus pneumoniae [32] = assay: Antimicrobial activity against drug-resistant Streptococcus pneumoniae isolate 24 after 14 passages with Telithromycin measured after 10 antibiotic-free subculture by multi-step resistance selection technique; outline: as §2
Streptococcus pneumoniae [33] = assay: Antimicrobial activity against drug-resistant Streptococcus pneumoniae isolate 3665 after 14 passages with Telithromycin measured after 10 antibiotic-free subculture by multi-step resistance selection technique
Streptococcus pneumoniae [34] = assay: Antimicrobial activity against drug-resistant Streptococcus pneumoniae isolate 37 after 14 passages with Telithromycin measured after 10 antibiotic-free subculture by multi-step resistance selection technique
Streptococcus pneumoniae [35] = assay: Antimicrobial activity against drug-resistant Streptococcus pneumoniae isolate 3676 after 50 passages by multi-step resistance selection technique; outline: as §3
Streptococcus pneumoniae [36] = assay: Antimicrobial activity against drug-resistant Streptococcus pneumoniae isolate 3243 after 33 passages with azithromycin measured after 10 antibiotic-free subculture by multi-step resistance selection technique; outline: as §2
Streptococcus pneumoniae [37] = assay: Antimicrobial activity against drug-resistant Streptococcus pneumoniae isolate 3413 after 30 passages with Telithromycin measured after 10 antibiotic-free subculture by multi-step resistance selection technique; outline: as §2
Streptococcus pneumoniae [38] = assay: Antimicrobial activity against drug-resistant Streptococcus pneumoniae isolate 37 by NCCLS M7-A7 method
Streptococcus pneumoniae [39] = assay: Antimicrobial activity against drug-resistant Streptococcus pneumoniae isolate 3009 after 25 passages with clarithromycin measured after 10 antibiotic-free subculture by multi-step resistance selection technique
Streptococcus pneumoniae [40] = assay: Antimicrobial activity against drug-resistant Streptococcus pneumoniae isolate 3009 after 18 passages with levofloxacin measured after 10 antibiotic-free subculture by multi-step resistance selection technique; outline: as §2
Streptococcus pneumoniae [41] = assay: Antimicrobial activity against drug-resistant Streptococcus pneumoniae isolate 1076 by NCCLS M7-A7 method
Streptococcus pneumoniae [42] = assay: Antimicrobial activity against drug-resistant Streptococcus pneumoniae isolate 3243 after 41 passages with clarithromycin measured after 10 antibiotic-free subculture by multi-step resistance selection technique
Streptococcus pneumoniae [43] = assay: Antimicrobial activity against drug-resistant Streptococcus pneumoniae isolate 3676 after 50 passages with moxifloxacin measured after 10 antibiotic-free subculture by multi-step resistance selection technique
Streptococcus pneumoniae [44] = assay: Antimicrobial activity against drug-resistant Streptococcus pneumoniae isolate 3243 by NCCLS M7-A7 method
Streptococcus pneumoniae [45] = assay: Antimicrobial activity against drug-resistant Streptococcus pneumoniae isolate 2527 after 20 passages by multi-step resistance selection technique
Streptococcus pneumoniae [46] = assay: Antimicrobial activity against drug-resistant Streptococcus pneumoniae isolate 2527 by NCCLS M7-A7 method
Streptococcus pneumoniae [47] = assay: Antimicrobial activity against drug-resistant Streptococcus pneumoniae isolate 1076 after 14 passages with Telithromycin measured after 10 antibiotic-free subculture by multi-step resistance selection technique; outline: as §2
Streptococcus pneumoniae [48] = assay: Antimicrobial activity against drug-resistant Streptococcus pneumoniae isolate 1077 after 15 passages with Telithromycin measured after 10 antibiotic-free subculture by multi-step resistance selection technique; outline: as §2

With `CC[C@H]1OC(=O)[C@H](C)[C@@H](O[C@H]2C[C@@](C)(OC)[C@@H](O)[C@H](C)O2)[C@H](C)[C@@H](O[C@@H]2O[C@H](C)C[C@H](N(C)C)[C@H]2O)[C@](C)(O)C[C@@H](C)CN(C)[C@H](C)[C@@H](O)[C@]1(C)O` [AZITHROMYCIN] the MIC (Streptococcus pneumoniae [1]) was greater than 64 µg/mL, the MIC (Streptococcus pneumoniae [2]) was greater than 64 µg/mL and the MIC (Streptococcus pneumoniae [3]) was 0.008 µg/mL (≈ 0.0107 µM). It also gave an MIC (Streptococcus pneumoniae [4]) of 16 µg/mL (≈ 21.4 µM), an MIC (Streptococcus pneumoniae [5]) of 4 µg/mL (≈ 5.34 µM) and an MIC (Streptococcus pneumoniae [6]) greater than 64 µg/mL. It also gave an MIC (Streptococcus pneumoniae [7]) of 0.03 µg/mL (≈ 0.0401 µM), an MIC (Streptococcus pneumoniae [8]) of 1 µg/mL (≈ 1.34 µM) and an MIC (Streptococcus pneumoniae [9]) of 0.03 µg/mL (≈ 0.0401 µM). For the same compound, the MIC (Streptococcus pneumoniae [10]) was greater than 64 µg/mL, the MIC (Streptococcus pneumoniae [11]) was greater than 64 µg/mL and the MIC (Streptococcus pneumoniae [12]) was 2 µg/mL (≈ 2.67 µM). It also gave an MIC (Streptococcus pneumoniae [13]) greater than 64 µg/mL, an MIC (Streptococcus pneumoniae [14]) greater than 64 µg/mL and an MIC (Streptococcus pneumoniae [15]) of 16 µg/mL (≈ 21.4 µM). For the same compound, the MIC (Streptococcus pneumoniae [16]) was 4 µg/mL (≈ 5.34 µM), the MIC (Streptococcus pneumoniae [17]) was 0.016 µg/mL (≈ 0.0214 µM) and the MIC (Streptococcus pneumoniae [18]) was greater than 64 µg/mL. It also gave an MIC (Streptococcus pneumoniae [19]) greater than 64 µg/mL, an MIC (Streptococcus pneumoniae [20]) greater than 64 µg/mL and an MIC (Streptococcus pneumoniae [21]) of 0.008 µg/mL (≈ 0.0107 µM). It also gave an MIC (Streptococcus pneumoniae [22]) greater than 64 µg/mL, an MIC (Streptococcus pneumoniae [23]) greater than 64 µg/mL and an MIC (Streptococcus pneumoniae [24]) of 2 µg/mL (≈ 2.67 µM). For the same compound, the MIC (Streptococcus pneumoniae [25]) was 0.25 µg/mL (≈ 0.334 µM), the MIC (Streptococcus pneumoniae [26]) was 8 µg/mL (≈ 10.7 µM) and the MIC (Streptococcus pneumoniae [27]) was 8 µg/mL (≈ 10.7 µM). For the same compound, the MIC (Streptococcus pneumoniae [28]) was greater than 64 µg/mL, the MIC (Streptococcus pneumoniae [29]) was 8 µg/mL (≈ 10.7 µM) and the MIC (Streptococcus pneumoniae [30]) was 4 µg/mL (≈ 5.34 µM). It also gave an MIC (Streptococcus pneumoniae [31]) greater than 64 µg/mL, an MIC (Streptococcus pneumoniae [32]) greater than 64 µg/mL and an MIC (Streptococcus pneumoniae [33]) of 4 µg/mL (≈ 5.34 µM). For the same compound, the MIC (Streptococcus pneumoniae [34]) was greater than 64 µg/mL, the MIC (Streptococcus pneumoniae [35]) was 8 µg/mL (≈ 10.7 µM) and the MIC (Streptococcus pneumoniae [36]) was 0.5 µg/mL (≈ 0.668 µM). The MIC (Streptococcus pneumoniae [37]) was greater than 64 µg/mL, the MIC (Streptococcus pneumoniae [38]) was greater than 64 µg/mL and the MIC (Streptococcus pneumoniae [39]) was greater than 64 µg/mL. For the same compound, the MIC (Streptococcus pneumoniae [40]) was greater than 64 µg/mL, the MIC (Streptococcus pneumoniae [41]) was greater than 64 µg/mL and the MIC (Streptococcus pneumoniae [42]) was 1 µg/mL (≈ 1.34 µM). The MIC (Streptococcus pneumoniae [43]) was 4 µg/mL (≈ 5.34 µM), the MIC (Streptococcus pneumoniae [44]) was 0.03 µg/mL (≈ 0.0401 µM) and the MIC (Streptococcus pneumoniae [45]) was 4 µg/mL (≈ 5.34 µM). For the same compound, the MIC (Streptococcus pneumoniae [46]) was 0.016 µg/mL (≈ 0.0214 µM), the MIC (Streptococcus pneumoniae [47]) was greater than 64 µg/mL and the MIC (Streptococcus pneumoniae [48]) was greater than 64 µg/mL.
